Where a SMILES comes first, the peptide text is derived from it. [ ]: non-standard residue; d: D form. The star is where a group is joined. NH(Colchicin-10-yl) = COc1cc2c(c(OC)c1OC)-c1ccc(N*)c(=O)cc1[C@@H](NC(C)=O)CC2; FITC = O=C1OC2(c3ccc(O)cc3Oc3cc(O)ccc32)c2ccc(NC(=S)*)cc21; hPhe = N[C@@H](CCc1ccccc1)C(=O)O; Cit = NC(=O)NCCC[C@H](N)C(=O)O; βAla = NCCC(=O)O
Tests used:
[1] = test system: HT1080 cells (MT1-MMP positive); assay: MTT chemosensitivity assay, HT1080 cells; type: cell-based, human; details: in vitro, MTT IC50 ratio
Summary of the method: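 HT1080 and MCF7 cells were grown in RPMI 1640 with 10% FBS, 1 mmol/L pyruvate and 2 mmol/L glutamine, at low passage. MTT assay: exposure to test conjugate (2.4 nmol/L–5 μmol/L), free metabolite (0.1 nmol/L–5 μmol/L) or DMSO for 24 or 96 h. Survival was read 96 h post-treatment and IC50 taken from survival curves; mean ± SD of 3 independent experiments.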

[2] = Pharmacokinetics and tissue distribution in HT1080 tumor-bearing mice; type: in vivo, mouse; details: ICT2552 10.2 mg kg−1 i.p., 4 h post-administration
Summary of the method: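 Mice bearing HT1080 tumours received i.p. test conjugate (150 mg kg⁻¹), free metabolite (10.2 mg kg⁻¹) or vehicle (10% DMSO/Arachis oil). Tumour, blood, liver, kidney, lung, heart and spleen were collected at set times. Plasma (5000 g, 10 min) was diluted 1:5 into methanol; tissues were snap-frozen and homogenized in ice-cold methanol. Supernatants went to LC-MS against agent-free plasma/tissue calibrators; 3 mice per time point.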

[3] = test system: HT1080 tumors; assay: Antitumor activity, HT1080 xenograft, single agent; type: in vivo, mouse
Summary of the method: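 Female Balb/c nude mice (6–8 wk) carried s.c. HT1080 xenograft fragments (2–3 mm³) and were randomized at ~32 mm³. They got a single i.p. dose of test conjugate (37.5, 50, 62.5 or 75 mg kg⁻¹) or molar-equivalent free metabolite (7.5–15 mg kg⁻¹). Caliper volume ((a²×b)/2, normalized to day 0) and body weight were recorded daily for up to 64 days. Growth delay was the time to tumor-volume doubling relative to control. Mann-Whitney U test.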

[4] = ICT2588 metabolism ex vivo in MCF7 xenograft homogenate; type: in vitro ADME; details: human, other tissue homogenate, pH 7.6
Summary of the method: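 Supernatants were run at 100 mg tissue per ml with test compound at 20 μmol/L final. Aliquots taken over 120 min were acetonitrile-precipitated and analysed by LC-MS: reverse-phase, 22.5–50% acetonitrile/0.05% TFA gradient over 30 min, parent quantified at 360 nm. Three independent experiments.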

[5] = test system: HT1080 tumors; assay: Vascular shutdown and tumor necrosis in HT1080 tumors; type: in vivo, mouse; details: 24 h after i.p. ICT2588 150 mg kg−1, HT1080 tumor-bearing mice, mean of 3 mice
Summary of the method: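 Mice bearing HT1080 tumours got i.p. test conjugate (150 mg kg⁻¹), free metabolite (10.2 mg kg⁻¹) or vehicle (10% DMSO/Arachis oil). Functional tumour vasculature and hemorrhagic necrosis were assessed 24 h later; mean of 3 mice ± standard error.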

[6] = test system: MCF7; assay: Intracellular fluorescence following treatment; type: cell-based, human; details: in vitro

| Structure (SMILES) | chemosensitivity of HT1080 cells relative to MCF7 cells [1] | concentration of ICT2552 in plasma [2] | concentration of ICT2552 in tumor versus liver tissue [2] | tumor growth delay ([3]; ICT2552 15 mg kg−1 single i.p. dose (equimolar to ICT2588 75 mg kg−1)) [days] | antitumor response compared with ICT2588 at equimolar doses ([3]; ICT2552 7.5, 10, 12.5 and 15 mg kg−1 i.p.) | half-life [4] [min] | increase in hemorrhagic necrosis [5] [fold] | tumor growth delay ([3]; ICT2588 75 mg kg−1 single i.p. dose, p<0.01) [days] | loss in mouse bodyweight (maximum) ([3]; all doses of ICT2588 used (37.5-75 mg kg−1 i.p.), data not shown) [%] | cell entry / intracellular fluorescence following treatment [6] |
| --- | --- | --- | --- | --- | --- | --- | --- | --- | --- | --- |
| COc1cc2c(c(OC)c1OC)-c1ccc(N)c(=O)cc1[C@@H](NC(C)=O)CC2 [ICT2552, azademethylcolchicine] | equally cytotoxic to HT1080 and MCF7 cells | below the level of detection | not significantly different | 1.9 | significantly lower antitumor response |  |  |  |  |  |
| COc1cc2c(c(OC)c1OC)-c1ccc(NC(=O)[C@H](Cc3ccc(O)cc3)NC(=O)[C@H](CC(C)C)NC(=O)[C@H](Cc3ccc(O)cc3)NC(=O)[C@H](CCc3ccccc3)NC(=O)CNC(=O)[C@H](CCCNC(N)=O)NC(=O)[C@H](CO)NC(=O)[C@H](CCCNC(=N)N)NC(=O)CCNC(=S)Nc3ccc4c(c3)C(=O)OC43c4ccc(O)cc4Oc4cc(O)ccc43)c(=O)cc1[C@@H](NC(C)=O)CC2 [ICT2588] ({FITC-βAla}-RS[Cit]G[hPhe]YLY-{NH(Colchicin-10-yl)}; N-terminus and C-terminus assumed) | at least 10 fold |  |  |  |  | 33.1 | 3 | 4.4 | ≤ 6 | lack of observable intracellular fluorescence |
